The EternaBench riboswitch data

Tested on: MS2 coat protein
Test: apparent Kd, MS2 coat protein; higher = weaker binding; RNA-MaP array; FMN 200 µM where present
Outline: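 Apparent Kd: the median of filtered binding-curve fits from single clusters. Designs were transcribed on Illumina sequencing-chip clusters by stalled E. coli RNA polymerase and titrated with SNAP-549-labelled MS2 coat protein from 0.7 or 1.5 nM, doubling to 3 µM, in 100 mM Tris-HCl pH 7.5, 80 mM KCl, 4 mM MgCl2, BSA, DTT, yeast tRNA and Tween-20. Each series ran without and then with constant ligand, and green signal was normalised to red-channel RNA signal and control-cluster median Fmax.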

[1] = designed as: ON switch for flavin mononucleotide, no ligand
[2] = ligand present: flavin mononucleotide, designed as: ON switch for flavin mononucleotide
[3] = designed as: OFF switch for flavin mononucleotide, no ligand
[4] = ligand present: flavin mononucleotide, designed as: OFF switch for flavin mononucleotide

Row | Sequence | apparent Kd [1] | apparent Kd [2] | apparent Kd [3] | apparent Kd [4]
1 | AGUAGGCAGUGAGGAUAUGUACUUGUAACGGUACAUGAGGAUCACCCAUGUGGUGGGAGUGGAGGACAGAAGGCACCGUUUGGG | 0.114 µM | 0.0666 µM | – | –
2 | CAUUAAUUGAUUAUUGUAUUUUUACAGGAUAUGUUACAUGAGGAUCACCCAUGUUUAUAUGGGAGACAGAAGGGUAUUUAUAGA | – | – | 0.355 µM | 0.193 µM
3 | AAAACAUGAGGAUCACCCAUGUAAAGAACGGUUAAUAGAUCUGAGGAUAUACUAGAAUUUAGGUAGUAGAAGGCAGUGGGUACA | 0.035 µM | 0.0262 µM | – | –
4 | CGCUAAGAUGGGUUUAAUGGAGCAUAGGAUAUGCUUGUACAUGAGGAUCACCCAUGUUAUAUUGUGCAGAAGGGUGCAUUUGCG | 0.457 µM | 0.158 µM | – | –
5 | CCUCGGUUAGGAUAUGGAUGGUCACCCUGCGGUGUACCGCUCCAGAAGGGACAUGAGGAUCACCCAUGUUACGC | – | – | 0.106 µM | 0.338 µM
6 | CAAAAGGAAGGAUAUGCAUCGGGAGGUGCUCAGCAUCAAAUACAUGAGGAUCACCCAUGUAGAAGGUCUGAAAA | – | – | 0.0321 µM | 0.0857 µM
7 | CGCACUAUACAUGAGGAUCACCCAUGUAAUUAUGAGAUAGUCAGAAGGCAUUAUUAGUGAUUUAAUGAGGAUAUGAAUAGUGCG | 0.0798 µM | 0.0112 µM | – | –
8 | GCGCUUAUACAGAAGGCCAGUUACAUGAGGAUCACCCAUGUUAGAUUGUGGAGGAUAUGUGUUUUAUUACAGAUAGUUGAGCGC | 0.0134 µM | 0.00684 µM | – | –
9 | GACAUCGCAGGAUAUUAUUGUUUGUACAUGAGGAUCACCCAUGUUAAUUGGGUUAGUGUUUAAGAAGGGCGGUGUC | – | – | 1.34 µM | 0.901 µM
10 | AGCUGGUGACAGCAUCGAGCAAAACAUGAGGAUCACCCAUGUAGAAGGCUGUACGGUUACCGUACAGAGGAUAUACAUAGCUCG | – | – | 0.00715 µM | 0.01 µM
11 | CGAGGCGUACAUGAGGAUCACCCAUGUACCUAACAACAAAGCAAGGAUAUCCUGGCUAUAAUACAGGAGAAGGUGUGGUCCUUA | – | 0.177 µM | – | –
12 | UAGAAGUCAGGAUAUCCAUGGCGGCACUUGCGUGGUGGCGUGGAGAAGGGACAUGAGGAUCACCCAUGUAAAGG | – | – | 0.148 µM | 0.174 µM
13 | UGACGGAGCAGAGGAUAUACAUGAGGAUCACCCAUGUAAGAUCUCCAGGAAACUGGAGAUCAAAUGUAGAAGGCUGCUCCGUCA | – | – | 0.0181 µM | 0.056 µM
14 | UUAACUCAUGUAGGAUAUGCAUGGCGAAGCUACGCAGAAGGACAUGAGGAUCACCCAUGUUCUAGCGUCUGGAUACAGAUGCAA | – | – | 0.0561 µM | 0.227 µM
15 | GCACAUGGCAUAGGAUAUAGAAGUAUACAUUAUAUAGGUAGUGUCACAACACUAGAAGGAUGAAACAUGAGGAUCACCCAUGUA | 0.0162 µM | 0.0123 µM | – | –
16 | AUUGUGUUAGGAUAUGCUUAUGGUGGAUAGUCCAGUAUGAUGUAGAAGGGACAUGAGGAUCACCCAUGUGCUGA | – | – | 0.0469 µM | 0.0485 µM
17 | CAGAAGUCAGGAUAUGCAUGGCGGGACUUGCGUCGUGGCGUGCAGAAGGGACAUGAGGAUCACCCAUGUAAAGA | – | – | 0.0525 µM | 0.0624 µM
18 | ACCUUACAUGAGGAUCACCCAUGUUAGGAUAUCUCGCUUGCGCAAUCACAGCACAAGCAGAGAAGGGACGCGGG | – | – | 0.0281 µM | 0.0325 µM
19 | UUAAAUCAUGUAGGAUAUGCAUGGCGAAGCUACGCAGAAGGACAUGAGGAUCACCCAUGUGCUAGCUACCGGAGACGGUGGCAA | – | – | 0.0577 µM | 0.195 µM

Row | Sequence | apparent Kd [1] | apparent Kd [2] | apparent Kd [3] | apparent Kd [4]
20 | AGGUGUAGAGGAUAUUUAUUCUUCCACAUGAGGAUCACCCAUGUCCCGGUCACCAGGGACGGAGAAGGCUACACCA | – | – | 0.077 µM | 0.0883 µM
21 | UCGAUAAGGAGAGGAUAUGGACAUGAGGAUCACCCAUGUACAUGGGAAUAUAUACUGAAUUUUUACUAGAAGGCUUACAUAAAU | – | – | 0.0147 µM | 0.0124 µM
22 | ACAGCGUGAGGAUAUACAUGAGGAUCACCCAUGUAUGGCAGGUUAUCCUGUCGUAAGUGUAGAAGGCACGCUGU | – | – | 0.0204 µM | 0.0585 µM
23 | GUAUCACGAGGAUAUACAUGAGGAUCACCCAUGUAGAAGCCAUGUGGUGCUCAAGUAUGUAGAAGGCGUGCUCC | – | – | – | 0.0333 µM
24 | CUCGUGUUAGGAUAUCGUGGCUGGGCUGGGACGUCCGAUCGCGAGAAGGGACAUGAGGAUCACCCAUGUAAAAC | – | – | 0.0367 µM | 0.086 µM
25 | GUUACAUGAGGAUCACCCAUGUAUGUGUGGGAGUAAGUGUCUUAGGAUAUCUAUGAUUUAAUUGAAGAGAAGGAAGAUUGUUGU | 0.116 µM | 0.122 µM | – | –
26 | AAUGUUUGAUUCCACUUAUACAUGAGGAUCACCCAUGUUAUCGAGGAUAUGCAUUAAAGUGUUUAGCAGAAGGCGAUGUAAUUG | – | – | 0.00742 µM | 0.0236 µM
27 | ACAUGAGGAUCACCCAUGUUCACAUAGGAUAUUGAUUAUAUUGGAUAUAGAAUAUUUAUAAUACACAAGAAGGAUGCAAGAUGG | 0.0164 µM | 0.0135 µM | – | –
28 | AGACCGCUACGCCGGUUUGACGCACAGGAUAUGCGGUUACAUGAGGAUCACCCAUGUGGCCAUGAGUAGAAGGGUGGUUCGUCC | 0.0499 µM | 0.0391 µM | – | –
29 | AGUCUGCGAGGAUAUACAUGAGGAUCACCCAUGUGCGAAGAACUAGUGAGGUCGAUUGGUAGAAGGCGCGGACA | – | – | 0.297 µM | 0.0303 µM
30 | CUCGGACAUGAGGAUCACCCAUGUGAGGAUAUGGUGCUAUCGUCAUUAGACGAUUGCGUUAGAAGGCAUAUUUU | – | – | 0.0287 µM | 0.0271 µM
31 | UGUCGGACCAGAGGAUAUUACAUGAGGAUCACCCAUGUAUGAACCAAUAGCUGGAAACAGCAAUGUAAGAAGGCUGCUCCGACA | – | – | 0.00974 µM | 0.105 µM
32 | GUGGCACAUGAGGAUCACCCAUGUAGGUAGAACAUAGGAUAUCACCAACAAAAUACCUGGUGAGAAGGAUGAUGCC | 0.166 µM | 0.0598 µM | – | –
33 | ACCAGUGACACAGGAUAUCCGUGCAUGUAGCACGGAGAAGGGUGUUCCAAUCAACUCACAUGAGGAUCACCCAUGUGCUACUUG | 0.176 µM | 0.0598 µM | – | –
34 | CUGAUUUGCUAGAAGGGUGACAUGAGGAUCACCCAUGUGCGGGCAGACCUAUCUUCAUGCCCGCCACAGGAUAUAGCAAUUCGC | 0.0383 µM | 0.0482 µM | – | –
35 | GCUGGGUCAGGAUAUACAAGAUCGAAAGAUCAAAGAUUCGUACAUGAGGAUCACCCAUGUAGAAGGGACUGGGC | – | – | 0.0234 µM | 0.0317 µM
36 | GUCACACACCGCUCCGUGUCUGACAUGAGGAUCACCCAUGUGAGAAGGUAGCGUCGCAGUAACGUUAAGGAUAUCACGUACAGA | – | – | 0.00704 µM | 0.0074 µM
37 | CGCUAGUCAGGAUAUACGAACAUGUCACAAGACGUGAAGGGACAUGAGGAUCACCCAUGUAGAAGGGACUAGCA | – | – | 0.0441 µM | 0.171 µM
38 | GUCGAAACCAUACUAGUCGACGGUCAGGAUAUACAUGAGGAUCACCCAUGUGCUAUUGAUACUAUGUAGAAGGGACCCACCGCA | – | – | 0.015 µM | 0.0246 µM

Row | Sequence | apparent Kd [1] | apparent Kd [2] | apparent Kd [3] | apparent Kd [4]
39 | GAGUGGAAGGCCGCUACAUGAGGAUCACCCAUGUGCUAAGCACAGGAUAUCGCGCUAGCCCGGCGCGAGAAGGGUGACGGCCUU | 0.577 µM | 0.277 µM | – | –
40 | CAAUUUAUGUCAGGAUAUACAAUACAAUGAUUAGUAGAAGGGAUUAAUACAUGAGGAUCACCCAUGUCAUGUGUCAUAGUAACC | – | – | 0.0239 µM | 0.0194 µM
41 | GGUUAUUGCAAGGAUAUGCUUUUUUUUGAAAUUGCAGAAGGUGCAACAUGAGGAUCACCCAUGUUGGAUGGGUU | – | – | 0.166 µM | 0.125 µM
42 | AAAAGGUCAGGAUAUACAAAAAAAAAAAAAAAAAAAAAAAAGUAGAAGGGACAUGAGGAUCACCCAUGUGAAAA | – | – | 0.0861 µM | 0.074 µM
43 | AGAUAGGACAGAGGAUAUACGUGCUAGAGAUACUAGCAAAAUUUCCUCACAUGAGGAUCACCCAUGUAGAAGGCUGUCCUAUCG | – | – | 0.0156 µM | 0.436 µM
44 | GUGCGACAUGAGGAUCACCCAUGUGAGGAUAUCCCGGGCCGGGCUUUUGCCCGGCCCGGGAGAAGGCGCGUCGU | – | – | 0.0684 µM | 0.0707 µM
45 | GUAGUUAGUAGAGGAUAUUAGUAUGUGUAAUAUUGAGAAGGUUACAUGAGGAUCACCCAUGUGAUCAAUCACUGUUAAGGUUGC | – | – | 0.00648 µM | 0.00671 µM
46 | GCCGAUUAAGUCAGGAUAUACCUAUGGAUACAUAGGUAGAAGGGACAUGAGGAUCACCCAUGUUCCUCAGCGGC | – | – | 0.0166 µM | 0.0502 µM
47 | UUGGACGUCGUAGGAUAUGUAGGAUAUUCCUACAUGAGGAUCACCCAUGUUGACAUGGAAGAAGGACAGGAGGACGAUGUCCAU | 0.346 µM | 0.00782 µM | – | –
48 | GCUAUAGAUGUAGGAUAUCAUAUAGAAGCUAUGUGAGAAGGACAUGAGGAUCACCCAUGUCAAUGGCUGGAGCGAAGUUAUGGC | – | – | 0.0304 µM | 0.0352 µM
49 | UUGAUUAUACAAGGAUAUCAAUUGUAAUUGAGACUUACAUGAGGAUCACCCAUGUUAAUAUUUUUUGAGAAGGUGUAUUUUCAG | 0.0272 µM | 0.0254 µM | – | –
50 | GGAAGACAUGAGGAUCACCCAUGUGGGAUUAUGGGAGGAUAUACAAAGACGAGAGUCAGAGUAGAAGGCCUAGGAU | 0.0843 µM | 0.0339 µM | – | –
51 | AGCUCGCGAAGAGGAUAUACAGCGGCGACCUAUCAUGAUGAGCGGGUUACAUGAGGAUCACCCAUGUAGAAGGCUUCCCGACUC | – | – | 0.0179 µM | 0.0522 µM
52 | GUUGGUGUAGAAGGAUAUUGGUGAUGCGUCUUGUACAUGAGGAUCACCCAUGUCACUCUGCACGCCGAGAAGGUCUGCAAAUGG | 0.07 µM | 0.0481 µM | – | –
53 | AGGAGUACAGGAUAUACAUGAGGAUCACCCAUGUGAGAAUUAAGUGGCGUACCACAAAGUAGAAGGGUACUCCA | – | – | 0.0505 µM | 0.198 µM
54 | AUUUUACAUGAGGAUCACCCAUGUUUUGGCGGGUCAGGAUAUAGAUCGGAUGAGUUCUGUCUAGAAGGGACAUGUA | 0.0775 µM | 0.0716 µM | – | –
55 | GAGGCACAUGAGGAUCACCCAUGUGGGUAUAACAUAGGAUAUCACCAACAAAAUACCCGGUGAGAAGGAUGAUGCC | 0.217 µM | 0.113 µM | – | –
56 | CUGAAGAUAUCAGGAUAUCUAUUUCCUACAUGAGGAUCACCCAUGUAGGUGAUCAGCCAAGUAAAGGAGAAGGGAUAUCUUUAG | 0.0323 µM | 0.00978 µM | – | –
